Measurements gathered from unrelated publications.
Target: Mitogen-activated protein kinase kinase kinase 2 (MAP3K2, Homo sapiens, UniProt Q9Y2U5)
Residues used in one study (Q9Y2U5 1-619): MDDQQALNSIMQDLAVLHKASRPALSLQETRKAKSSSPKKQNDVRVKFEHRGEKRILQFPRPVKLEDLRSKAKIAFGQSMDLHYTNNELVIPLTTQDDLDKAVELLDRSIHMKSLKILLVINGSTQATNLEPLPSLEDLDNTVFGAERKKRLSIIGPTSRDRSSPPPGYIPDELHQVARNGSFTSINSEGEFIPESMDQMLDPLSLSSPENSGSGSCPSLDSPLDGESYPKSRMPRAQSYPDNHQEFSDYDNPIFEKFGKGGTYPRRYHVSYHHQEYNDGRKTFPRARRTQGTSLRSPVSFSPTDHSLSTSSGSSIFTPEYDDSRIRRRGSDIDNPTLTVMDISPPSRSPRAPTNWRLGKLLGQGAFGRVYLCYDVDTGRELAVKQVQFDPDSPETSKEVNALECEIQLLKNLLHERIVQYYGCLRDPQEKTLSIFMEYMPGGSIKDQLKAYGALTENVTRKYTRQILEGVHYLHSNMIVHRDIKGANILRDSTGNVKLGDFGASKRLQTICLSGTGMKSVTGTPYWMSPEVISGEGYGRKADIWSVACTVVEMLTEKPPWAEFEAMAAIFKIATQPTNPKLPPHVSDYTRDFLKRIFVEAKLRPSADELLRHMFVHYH

SMILES | read-out | action | technique | concentration | quantity | value
Nc1ncc(-c2nc(N3CCOCC3)nc(N3CCOCC3)n2)c(C(F)F)n1 | binding |  | competition with immobilised ligand | 10 µM | remaining binding | 71%
N#CC1(c2ccccn2)CCN(Cc2cc(C(=O)O)c(=O)n3ccccc23)CC1 | cell-free assay |  | competition with immobilised ligand | 1 µM | remaining binding | 76%
COc1cc(Nc2ncc(F)c(Nc3ccc4c(n3)NC(=O)C(C)(C)O4)n2)cc(OC)c1OC | binding |  | competition with immobilised ligand | 10 µM | inhibition | 99%
CC(C)(C)c1cc(C=C(C#N)C#N)cc(Br)c1O | enzyme activity | inhibitor |  | 0.5 µM | remaining activity | 93.7%
Cc1nn(C)cc1-c1nc2c(N3CCN(Cc4ccc(Cl)cc4)CC3)c(Cl)cnc2[nH]1 | binding |  | competition with immobilised ligand | 1 µM | remaining binding | 77%
COc1ncccc1-c1cnn2ccc(N3CCN(C(=O)OC(C)C)CC3)nc12 | binding |  | competition with immobilised ligand | 1 µM | remaining binding | 100%
COCc1c(-c2cc3cc(C)cc(OC)c3s2)c2c(N)ncnn2c1CN1CCNC(=O)C1 | cell-free assay |  | competition with immobilised ligand | 1 µM | inhibition | 98.8%
Cn1cc(-c2cccc(N3CCc4c(sc5c4CC(C)(C)C5)C3=O)c2CO)cc(Nc2ccncn2)c1=O | enzyme activity | inhibitor |  | 1 µM | inhibition | -2%
O=c1[nH]c2ccccc2n1C1CCN(Cc2ccc(-c3[nH]c4cc5ncnc5cc4nc3-c3ccccc3)cc2)CC1 | cell-free assay |  |  | 0.5 µM | remaining signal | 92.4%
Cn1cc(-c2cc(F)cc(N3CCn4c(cc5c4CCCC5)C3=O)c2CO)cc(Nc2ccc(N3CCN(C4COC4)CC3)cn2)c1=O | enzyme activity | inhibitor |  | 0.1 µM | inhibition | -1%
Cn1cncc1[C@](O)(COc1ccc(C#N)cc1-c1ccc(OC(F)(F)F)cc1)c1ccc(C#N)cc1 | cell-free assay |  | competition with immobilised ligand | 1 µM | remaining binding | 77%
